Data: ChEMBL document CHEMBL4400518, “Synthesis, antimicrobial and cytotoxic activities, and molecular docking studies of N-arylsulfonylindoles containing an aminoguanidine, a semicarbazide, and a thiosemicarbazide moiety” (Eur J Med Chem, 2019)
≈ marks a conversion by molar mass, not a printed value.

Legend:
[1] = Selectivity index, ratio of IC50 for HEK293T cells to MIC for Bacillus subtilis CMCC 63501; format: toxicity; details: human, read-out: Selectivity Index
[2] = Selectivity index, ratio of IC50 for HEK293T cells to MIC for methicillin-resistant Staphylococcus aureus ATCC 43300; format: toxicity; details: human, read-out: Selectivity Index
[3] = Selectivity index, ratio of IC50 for HEK293T cells to MIC for Pseudomonas aeruginosa CMCC 27853; format: toxicity; details: human, read-out: Selectivity Index
[4] = Selectivity index, ratio of IC50 for HEK293T cells to MIC for Enterococcus faecalis CMCC 29212; format: toxicity; details: human, read-out: Selectivity Index
Escherichia coli [5] = assay: Antibacterial activity against Escherichia coli CMCC 25922 measured after 24 hrs by ELISA; format: functional; details: CMCC 25922, 24 h
Summary of the method: (§1)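 Broth microdilution MIC. Mid-log bacteria in MHB or TSB diluted 1000-fold, inoculated at 10^5 CFU/mL. Compounds added from DMSO stocks; final DMSO at most 0.05%. Incubation 24 h at 37 °C. Growth read as absorbance at 630 nm. MIC taken as the lowest concentration giving complete growth inhibition. Three independent experiments.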

Pseudomonas aeruginosa [6] = assay: Antibacterial activity against Pseudomonas aeruginosa CMCC 10104 measured after 24 hrs by ELISA; format: functional; details: CMCC 10104, 24 h; summary of the method: as §1
Staphylococcus aureus [7] = assay: Antibacterial activity against Staphylococcus aureus CMCC 25923 assessed as ratio of MIC after and before 16 passages at sub-MIC; format: functional
Summary of the method: (§2)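 Resistance by serial passage. After an initial broth-dilution MIC, bacteria grown at MIC/2 were transferred to a fresh MIC assay every 22 h incubation, repeatedly. Norfloxacin was the comparator antibiotic. MIC was tracked against passage day.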

Streptococcus pneumoniae = assay: Antibacterial activity against Streptococcus pneumoniae CMCC 31968 measured after 24 hrs by ELISA; format: functional; details: CMCC 31968, 24 h
[8] = Selectivity index, ratio of IC50 for HEK293T cells to MIC for Staphylococcus aureus CMCC(B) 26003; format: toxicity; details: human, read-out: Selectivity Index
Pseudomonas aeruginosa [9] = assay: Antibacterial activity against Pseudomonas aeruginosa CMCC 27853 measured after 24 hrs by ELISA; format: functional; details: CMCC 27853, 24 h; summary of the method: as §1
Pseudomonas aeruginosa [10] = assay: Antibacterial activity against multidrug-resistant Pseudomonas aeruginosa ATCC BAA-2111 measured after 24 hrs by ELISA; format: functional; details: ATCC BAA-2111, 24 h
Summary of the method: (§3)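 Broth serial dilution MIC. Mid-log bacteria in Mueller-Hinton or Tryptone Soya broth, diluted 1000-fold and inoculated at 10^5 CFU/mL. Compounds from DMSO stock, final DMSO ≤0.05%. Incubated 24 h at 37 °C; growth read as absorbance at 630 nm. MIC is the lowest concentration giving complete growth inhibition. Three independent experiments.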

Streptococcus pyogenes = assay: Antibacterial activity against Streptococcus pyogenes CMCC 32067 measured after 24 hrs by ELISA; format: functional; details: CMCC 32067, 24 h; summary of the method: as §1
[11] = Selectivity index, ratio of IC50 for HEK293T cells to MIC for Pseudomonas aeruginosa CMCC 10104; format: toxicity; details: human, read-out: Selectivity Index
[12] = Cytotoxicity against human A590 cells measured after 48 hrs by CCK8 assay; format: functional, cell-based
Summary of the method: (§4)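 Cells kept in DMEM with 10% FBS and penicillin-streptomycin at 37 °C, 5% CO2. About 1×10^4 cells per well attached for 24 h, then exposed for 48 h to 0.3, 1, 3, 10, 30 and 100 µmol/L of compound, in triplicate wells. CCK-8 added for 3 h, OD read at 450 nm. IC50 is the concentration inhibiting growth by 50%.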

SGC-7901 = assay: Cytotoxicity against human SGC7901 cells measured after 48 hrs by CCK8 assay; format: functional, cell-based; details: SGC-7901, 48 h; summary of the method: as §4
Staphylococcus aureus [13] = assay: Antibacterial activity against methicillin-resistant Staphylococcus aureus ATCC 43300 measured after 24 hrs by ELISA; format: functional; details: ATCC 43300, 24 h; summary of the method: as §3
Staphylococcus aureus [14] = assay: Antibacterial activity against Staphylococcus aureus CMCC 25923 measured after 24 hrs by ELISA; format: functional; details: CMCC 25923, 24 h; summary of the method: as §1
[15] = Selectivity index, ratio of IC50 for HEK293T cells to MIC for multidrug-resistant Escherichia coli ATCC BAA-196; format: toxicity; details: human, read-out: Selectivity Index
[16] = Selectivity index, ratio of IC50 for HEK293T cells to MIC for methicillin-resistant Staphylococcus aureus ATCC 33591; format: toxicity; details: human, read-out: Selectivity Index
[17] = Selectivity index, ratio of IC50 for HEK293T cells to MIC for Streptococcus pyogenes CMCC 32067; format: toxicity; details: human, read-out: Selectivity Index
Bacillus subtilis = assay: Antibacterial activity against Bacillus subtilis CMCC 63501 measured after 24 hrs by ELISA; format: functional; details: CMCC 63501, 24 h; summary of the method: as §1
Enterococcus faecalis = assay: Antibacterial activity against Enterococcus faecalis CMCC 29212 measured after 24 hrs by ELISA; format: functional; details: CMCC 29212, 24 h; summary of the method: as §1
Staphylococcus aureus [18] = assay: Antibacterial activity against methicillin-resistant Staphylococcus aureus ATCC 33591 measured after 24 hrs by ELISA; format: functional; details: ATCC 33591, 24 h; summary of the method: as §3
[19] = Selectivity index, ratio of IC50 for HEK293T cells to MIC for Staphylococcus aureus CMCC 25923; format: toxicity; details: human, read-out: Selectivity Index
HEK-293T = assay: Cytotoxicity against HEK293T cells measured after 48 hrs by CCK8 assay; format: cell-based; details: Homo sapiens; summary of the method: as §4
Staphylococcus aureus [20] = assay: Antibacterial activity against Staphylococcus aureus CMCC(B) 26003 measured after 24 hrs by ELISA; format: functional; details: CMCC(B) 26003, 24 h; summary of the method: as §1
[21] = Selectivity index, ratio of IC50 for HEK293T cells to MIC for Streptococcus pneumoniae CMCC 31968; format: toxicity; details: human, read-out: Selectivity Index
[22] = Selectivity index, ratio of IC50 for HEK293T cells to MIC for Escherichia coli CMCC 25922; format: toxicity; details: human, read-out: Selectivity Index
[23] = Selectivity index, ratio of IC50 for HEK293T cells to MIC for Escherichia coli CMCC 44568; format: toxicity; details: human, read-out: Selectivity Index
Escherichia coli [24] = assay: Antibacterial activity against Escherichia coli CMCC 44568 measured after 24 hrs by ELISA; format: functional; details: CMCC 44568, 24 h; summary of the method: as §1
Escherichia coli [25] = assay: Antibacterial activity against multidrug-resistant Escherichia coli ATCC BAA-196 measured after 24 hrs by ELISA; format: functional; details: ATCC BAA-196, 24 h; summary of the method: as §3
Escherichia coli [26] = assay: Antibacterial activity against Escherichia coli CMCC 44568 assessed as ratio of MIC after and before 16 passages at sub-MIC; format: functional; summary of the method: as §2
[27] = Selectivity index, ratio of IC50 for HEK293T cells to MIC for multidrug-resistant Pseudomonas aeruginosa ATCC BAA-2111; format: toxicity; details: human, read-out: Selectivity Index

SMILES	MIC (Escherichia coli [5]) [µM]	MIC (Pseudomonas aeruginosa [6]) [µM]	Ratio (Staphylococcus aureus [7])	MIC (Streptococcus pneumoniae) [µM]	MIC (Pseudomonas aeruginosa [9]) [µM]	MIC (Pseudomonas aeruginosa [10]) [µM]	MIC (Streptococcus pyogenes) [µM]	MIC (Staphylococcus aureus [13]) [µM]	MIC (Staphylococcus aureus [14]) [µM]	MIC (Bacillus subtilis) [µM]	MIC (Enterococcus faecalis) [µM]	MIC (Staphylococcus aureus [18]) [µM]	MIC (Staphylococcus aureus [20]) [µM]	MIC (Escherichia coli [24]) [µM]	MIC (Escherichia coli [25]) [µM]	Ratio (Escherichia coli [26])	also measured
C/C(=N/NC(=N)N)c1cn(S(=O)(=O)c2ccc(C)cc2)c2ccc(Br)cc12	286 (≈ 128 µg/mL)	> 286	0	2.24 (≈ 1 µg/mL)	> 286	> 71.6	286 (≈ 128 µg/mL)	1.12 (≈ 0.502 µg/mL)	2.24 (≈ 1 µg/mL)	4.47 (≈ 2 µg/mL)	8.94 (≈ 4.01 µg/mL)	2.24 (≈ 1 µg/mL)	4.47 (≈ 2 µg/mL)	1.12 (≈ 0.502 µg/mL)	0.56 (≈ 0.251 µg/mL)	0	selectivity ratio [1]: 12.6; selectivity ratio [2]: 50.4; selectivity ratio [3]: < 0.2; selectivity ratio [4]: 6.31; selectivity ratio [8]: 12.6; selectivity ratio [11]: < 0.2; IC50 [12]: 4.44 µM; IC50 (SGC-7901): 1.51 µM; selectivity ratio [15]: 101; selectivity ratio [16]: 25.2; selectivity ratio [17]: 0.2; selectivity ratio [19]: 25.2; IC50 (HEK-293T): 56.4 µM; selectivity ratio [21]: 25.2; selectivity ratio [22]: 0.2; selectivity ratio [23]: 50.4; selectivity ratio [27]: < 0.79
CCn1cc(C(=O)O)c(=O)c2cc(F)c(N3CCNCC3)cc21 [NORFLOXACIN]	0.39 (≈ 0.125 µg/mL)	12.5 (≈ 4 µg/mL)	32	> 401	6.27 (≈ 2 µg/mL)	3.13 (≈ 1 µg/mL)	> 401	1.57 (≈ 0.501 µg/mL)	0.39 (≈ 0.125 µg/mL)	6.27 (≈ 2 µg/mL)	3.13 (≈ 1 µg/mL)	0.78 (≈ 0.249 µg/mL)	0.39 (≈ 0.125 µg/mL)	0.39 (≈ 0.125 µg/mL)	1.57 (≈ 0.501 µg/mL)	16	–
